# Results as given in ChEMBL document CHEMBL1132360, “N-Substituted (2,3-dihydro-1,4-benzodioxin-2-yl)methylamine derivatives as D(2) antagonists/5-HT(1A) partial agonists with potential as atypical antipsychotic agents” (J Med Chem, 1999).
# What was measured:
# [1] = molecular target: 5-hydroxytryptamine receptor 2A (Rattus norvegicus, UniProt P14842); test: The compound was tested for binding affinity against 5-hydroxytryptamine 2A receptor
# [2] = molecular target: D(2) dopamine receptor (Homo sapiens, UniProt P14416); test: The compound was tested for binding affinity against human Dopamine receptor D2L
# [3] = molecular target: T1, Adrenergic receptor alpha-1 (Homo sapiens, UniProt P35348+P25100+P35368); test: Binding affinity towards Alpha-1 adrenergic receptor in human cortex membranes; type: cell membranes
# T1 sequence (P35348 whole entry): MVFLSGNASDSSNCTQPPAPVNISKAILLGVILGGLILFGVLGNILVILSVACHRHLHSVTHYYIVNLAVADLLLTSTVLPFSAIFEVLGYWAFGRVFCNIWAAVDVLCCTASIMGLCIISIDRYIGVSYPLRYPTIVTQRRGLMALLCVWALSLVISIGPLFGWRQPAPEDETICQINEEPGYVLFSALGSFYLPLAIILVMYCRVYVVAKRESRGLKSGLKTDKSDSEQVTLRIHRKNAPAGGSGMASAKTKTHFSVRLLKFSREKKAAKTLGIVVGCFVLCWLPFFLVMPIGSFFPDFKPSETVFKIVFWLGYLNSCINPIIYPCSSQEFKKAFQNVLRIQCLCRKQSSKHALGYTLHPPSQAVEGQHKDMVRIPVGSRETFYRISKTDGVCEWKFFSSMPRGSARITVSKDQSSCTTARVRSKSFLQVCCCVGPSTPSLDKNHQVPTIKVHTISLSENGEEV
# T1 sequence (P25100 whole entry): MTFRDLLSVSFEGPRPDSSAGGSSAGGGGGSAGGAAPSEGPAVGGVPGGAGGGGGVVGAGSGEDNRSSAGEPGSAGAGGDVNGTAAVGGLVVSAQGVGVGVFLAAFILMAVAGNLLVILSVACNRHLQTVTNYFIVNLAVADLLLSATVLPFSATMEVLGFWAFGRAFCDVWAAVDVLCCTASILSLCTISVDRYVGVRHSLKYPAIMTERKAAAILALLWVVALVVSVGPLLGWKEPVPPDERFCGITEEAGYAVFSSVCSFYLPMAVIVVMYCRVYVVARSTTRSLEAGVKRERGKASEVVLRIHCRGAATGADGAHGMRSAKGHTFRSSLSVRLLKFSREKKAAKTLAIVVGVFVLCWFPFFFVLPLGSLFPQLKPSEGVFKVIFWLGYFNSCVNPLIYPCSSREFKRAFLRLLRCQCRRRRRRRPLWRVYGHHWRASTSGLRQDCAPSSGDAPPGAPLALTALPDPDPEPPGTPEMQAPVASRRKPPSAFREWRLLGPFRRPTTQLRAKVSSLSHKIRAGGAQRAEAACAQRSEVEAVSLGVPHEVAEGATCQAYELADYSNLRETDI
# T1 sequence (P35368 whole entry): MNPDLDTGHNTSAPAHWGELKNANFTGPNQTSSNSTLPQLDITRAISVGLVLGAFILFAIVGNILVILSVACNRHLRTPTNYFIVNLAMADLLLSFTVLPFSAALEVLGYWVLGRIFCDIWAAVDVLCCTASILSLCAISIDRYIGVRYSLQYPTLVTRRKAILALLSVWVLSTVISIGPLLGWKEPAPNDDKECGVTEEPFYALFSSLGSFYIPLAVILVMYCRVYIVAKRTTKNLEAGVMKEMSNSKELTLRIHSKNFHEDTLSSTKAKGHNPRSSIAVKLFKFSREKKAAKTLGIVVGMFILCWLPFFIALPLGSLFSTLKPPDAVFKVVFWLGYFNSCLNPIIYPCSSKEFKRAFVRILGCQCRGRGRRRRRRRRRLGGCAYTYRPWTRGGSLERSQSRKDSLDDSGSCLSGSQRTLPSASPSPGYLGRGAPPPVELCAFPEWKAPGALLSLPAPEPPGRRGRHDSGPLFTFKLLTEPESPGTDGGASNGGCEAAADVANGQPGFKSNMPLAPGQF
# [4] = molecular target: Histamine H1 receptor (Rattus norvegicus, UniProt P31390); test: The compound was tested for binding affinity against H1 receptor
# [5] = molecular target: 5-hydroxytryptamine receptor 1B (Sus scrofa, UniProt P79399); test: The compound was tested for binding affinity against 5-hydroxytryptamine 1B receptor
# In short: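 Pig caudate membranes washed at 37 °C to remove endogenous 5-HT, in 50 mM Tris-HCl pH 7.7. Incubated 45 min at 25 °C with 4 nM [3H]sumatriptan plus CaCl2, pargyline and ascorbate, test agent at 10^-6 M; 10 μM 5-HT for nonspecific binding. Filtration, scintillation counting; percent displacement of specific binding.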
# [6] = molecular target: T2, Alpha-2A adrenergic receptor (Rattus norvegicus, UniProt P22909); test: The compound was tested for binding affinity against alpha-2D adrenergic receptor
# T2 sequence (P22909 whole entry): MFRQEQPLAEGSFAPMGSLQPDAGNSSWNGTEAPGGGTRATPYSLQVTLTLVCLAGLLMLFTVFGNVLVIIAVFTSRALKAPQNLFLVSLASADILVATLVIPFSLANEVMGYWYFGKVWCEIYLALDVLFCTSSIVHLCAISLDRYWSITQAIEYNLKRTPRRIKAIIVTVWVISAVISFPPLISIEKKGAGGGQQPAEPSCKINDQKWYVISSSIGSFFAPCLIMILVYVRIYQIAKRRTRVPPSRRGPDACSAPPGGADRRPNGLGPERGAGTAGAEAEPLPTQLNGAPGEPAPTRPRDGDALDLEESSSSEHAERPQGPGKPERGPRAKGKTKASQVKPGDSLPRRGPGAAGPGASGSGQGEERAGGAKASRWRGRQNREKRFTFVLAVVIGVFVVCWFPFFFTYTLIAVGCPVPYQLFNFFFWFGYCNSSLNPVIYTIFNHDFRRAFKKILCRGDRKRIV
# [7] = tested on: Rattus norvegicus; test: The compound was tested in vivo for induction of catalepsy in rat after ip administration; type: functional
# In short: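 Male rats (130–190 g), groups of five, injected ip with compound solution (1 mL/kg). Catalepsy assessed at three times by placing each paw on a 45 mm rubber bung; a paw held 15 s scores 1 (group maximum 20 = 100%). ED50 from percent catalepsy at the final reading, by adapted Litchfield–Wilcoxon.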
# [8] = molecular target: 5-hydroxytryptamine receptor 6 (Rattus norvegicus, UniProt P31388); test: The compound was tested for binding affinity against 5-hydroxytryptamine 6 receptor
# Chain of 5-hydroxytryptamine receptor 6 (P31388 whole entry): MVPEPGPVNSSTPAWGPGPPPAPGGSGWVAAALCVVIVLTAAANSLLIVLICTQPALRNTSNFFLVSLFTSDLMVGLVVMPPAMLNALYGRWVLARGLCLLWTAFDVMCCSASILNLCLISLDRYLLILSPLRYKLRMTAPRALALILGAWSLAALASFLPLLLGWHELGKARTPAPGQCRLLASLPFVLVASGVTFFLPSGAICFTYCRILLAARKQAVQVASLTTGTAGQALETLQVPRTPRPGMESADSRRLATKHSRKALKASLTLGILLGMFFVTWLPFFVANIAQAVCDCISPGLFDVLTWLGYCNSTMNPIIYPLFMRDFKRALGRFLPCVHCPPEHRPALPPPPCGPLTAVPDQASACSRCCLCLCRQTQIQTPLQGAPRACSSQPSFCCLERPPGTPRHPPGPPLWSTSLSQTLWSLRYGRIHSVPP
# Chain of 5-hydroxytryptamine receptor 2A (P14842 whole entry): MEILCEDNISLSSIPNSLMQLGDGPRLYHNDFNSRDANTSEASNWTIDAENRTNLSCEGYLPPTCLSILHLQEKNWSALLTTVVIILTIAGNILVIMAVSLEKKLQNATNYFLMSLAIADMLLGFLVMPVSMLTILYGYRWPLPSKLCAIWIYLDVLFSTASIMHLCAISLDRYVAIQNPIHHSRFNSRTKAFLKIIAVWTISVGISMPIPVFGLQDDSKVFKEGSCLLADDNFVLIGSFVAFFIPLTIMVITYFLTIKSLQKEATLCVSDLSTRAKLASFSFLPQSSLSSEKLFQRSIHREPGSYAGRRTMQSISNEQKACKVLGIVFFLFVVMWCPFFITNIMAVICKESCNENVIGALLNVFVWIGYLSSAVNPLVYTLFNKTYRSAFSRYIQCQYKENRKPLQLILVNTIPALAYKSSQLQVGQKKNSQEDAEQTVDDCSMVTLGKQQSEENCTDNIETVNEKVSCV
# Chain of Histamine H1 receptor (P31390 whole entry): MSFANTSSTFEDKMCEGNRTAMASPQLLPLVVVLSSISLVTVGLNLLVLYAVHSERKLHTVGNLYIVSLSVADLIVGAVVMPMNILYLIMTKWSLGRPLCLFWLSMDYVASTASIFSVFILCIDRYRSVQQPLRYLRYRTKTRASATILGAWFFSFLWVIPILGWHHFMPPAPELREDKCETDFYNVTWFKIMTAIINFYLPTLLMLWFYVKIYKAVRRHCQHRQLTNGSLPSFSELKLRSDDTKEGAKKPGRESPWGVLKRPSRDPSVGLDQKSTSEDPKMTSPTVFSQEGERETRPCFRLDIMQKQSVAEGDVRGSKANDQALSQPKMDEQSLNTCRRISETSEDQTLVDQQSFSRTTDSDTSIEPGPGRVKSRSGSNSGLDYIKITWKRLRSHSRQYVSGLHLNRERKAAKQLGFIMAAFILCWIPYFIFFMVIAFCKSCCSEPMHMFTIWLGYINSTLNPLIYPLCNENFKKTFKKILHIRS
# Chain of 5-hydroxytryptamine receptor 1B (P79399 whole entry): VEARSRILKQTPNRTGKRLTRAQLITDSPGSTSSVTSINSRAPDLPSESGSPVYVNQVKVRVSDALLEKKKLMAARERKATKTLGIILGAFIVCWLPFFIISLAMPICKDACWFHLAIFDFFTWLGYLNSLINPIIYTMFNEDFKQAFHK
# Chain of D(2) dopamine receptor (P14416 whole entry): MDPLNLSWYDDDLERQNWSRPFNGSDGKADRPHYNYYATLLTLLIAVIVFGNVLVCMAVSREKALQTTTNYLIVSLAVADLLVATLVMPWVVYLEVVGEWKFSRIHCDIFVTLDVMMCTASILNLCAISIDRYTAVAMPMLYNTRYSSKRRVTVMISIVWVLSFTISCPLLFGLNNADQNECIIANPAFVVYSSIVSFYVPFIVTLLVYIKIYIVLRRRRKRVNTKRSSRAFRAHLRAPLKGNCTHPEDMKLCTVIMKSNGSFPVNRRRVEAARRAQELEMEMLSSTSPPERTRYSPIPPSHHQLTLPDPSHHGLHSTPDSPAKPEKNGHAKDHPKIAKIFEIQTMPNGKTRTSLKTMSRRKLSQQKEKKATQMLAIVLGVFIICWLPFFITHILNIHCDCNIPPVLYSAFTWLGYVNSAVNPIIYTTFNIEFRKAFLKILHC
structure (smiles),measurement,setting,value
COc1ccccc1N1CCC(CNCC2COc3ccc(Cl)cc3O2)CC1 (stereo not drawn),Ki,[1],> 500 nM
same,Ki,[2],13.2 nM
same,Ki,[3],53 nM
same,Ki,[4],> 1000 nM
same,Ki,[5],> 1000 nM
same,Ki,[6],> 500 nM
same,ED50,[7],188 mg/kg
same,Ki,[8],> 500 nM
